# Measured values as given in ChEMBL document CHEMBL1155292, “Synthesis, analgesic and anti-inflammatory activities evaluation of some bi-, tri- and tetracyclic condensed pyrimidines” (Eur J Med Chem, 2009).
# Key:
# Rattus norvegicus [1] = assay: Antiinflammatory activity in albino rat assessed as inhibition of carrageenan-induced paw edema at 0.029 mmol/kg, po after 3 hrs relative to control; assay type: functional
# Outline: (§1)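 Adult albino rats of either sex, 120–150 g, six per group. Compounds at 0.029 mmol/kg suspended in saline with a few drops of Tween 80 and given by oral stomach tube. After 1 h, 0.1 ml of freshly prepared 1% carrageenan in saline injected subplantar into the right hind paw. Paw thickness measured at 1–4 h; % edema inhibition versus control; mean ± SEM; ANOVA.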
# Rattus norvegicus [2] = assay: Antiinflammatory activity in albino rat assessed as inhibition of carrageenan-induced paw edema at 0.029 mmol/kg, po after 1 hr relative to control; assay type: functional; outline: as §1
# Rattus norvegicus [3] = assay: Gastrointestinal toxicity in albino rat assessed as ulcerogenic index at 0.029 mmol/kg, po after 5 hrs; assay type: organism-based; settings: in vivo
# Outline: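 Adult albino rats of either sex (120–150 g), 6 per group, got the test compounds orally by stomach tube as a suspension in saline with a few drops of tween 80. They were the same rats used in the carrageenan paw-edema test. Stomachs were then opened along the great curvature and examined for lesions or bleeding. Ulceration was recorded as the number of rats with ulcers out of 6.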
# Rattus norvegicus [4] = assay: Antiinflammatory activity in albino rat assessed as inhibition of carrageenan-induced paw edema at 0.029 mmol/kg, po after 4 hrs relative to indomethacin; assay type: functional
# Outline: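 Rat carrageenan paw edema: oral 0.029 mmol/kg in saline/Tween 80, 1 h before subplantar 0.1 ml 1% carrageenan into the right hind paw; six rats per group. Potency is % inhibition of the test compound divided by % inhibition of indomethacin at 4 h.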
# Rattus norvegicus [5] = assay: Antiinflammatory activity in albino rat assessed as inhibition of carrageenan-induced paw edema at 0.029 mmol/kg, po after 4 hrs relative to control; assay type: functional; outline: as §1
# Rattus norvegicus [6] = assay: Antiinflammatory activity in albino rat assessed as inhibition of carrageenan-induced paw edema at 0.029 mmol/kg, po after 2 hrs relative to control; assay type: functional; outline: as §1
# Mus musculus [7] = assay: Analgesic activity in albino mouse assessed as decrease in acetic acid-induced writhing at 14.37 mg/kg, po administered 1 hr prior to acetic acid challenge relative to control; assay type: functional
# Outline: (§2)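 Albino mice of either sex, 18–22 g, six per group. Test agents suspended in saline with a few drops of Tween 80 and given by oral stomach tube; controls handled identically without drug. After 1 h, 0.3 ml of 1% acetic acid ip. Writhing contractions counted for 30 min, starting 5 min after injection. % protection versus control mean; mean ± SEM; one-way ANOVA with post hoc test.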
# Mus musculus [8] = assay: Analgesic activity in albino mouse assessed as decrease in acetic acid-induced writhing at 1 mg/kg, po administered 1 hr prior to acetic acid challenge; assay type: functional; outline: as §2
# Mus musculus [9] = assay: Analgesic activity in albino mouse assessed as decrease in acetic acid-induced writhing at 2 mg/kg, po administered 1 hr prior to acetic acid challenge; assay type: functional; outline: as §2
# Mus musculus [10] = assay: Analgesic activity in albino mouse assessed as decrease in acetic acid-induced writhing at 4 mg/kg, po administered 1 hr prior to acetic acid challenge; assay type: functional; outline: as §2
# Mus musculus [11] = assay: Analgesic activity in albino mouse assessed as decrease in acetic acid-induced writhing at 0.4 mg/kg, po administered 1 hr prior to acetic acid challenge; assay type: functional; outline: as §2
# Mus musculus [12] = assay: Analgesic activity in po dosed albino mouse assessed as decrease in acetic acid-induced writhing administered 1 hr prior to acetic acid challenge; assay type: functional, organism-based; outline: as §2
# Mus musculus [13] = assay: Analgesic activity in albino mouse assessed as decrease in acetic acid-induced writhing at 10.86 mg/kg, po administered 1 hr prior to acetic acid challenge relative to control; assay type: functional; outline: as §2
# Mus musculus [14] = assay: Analgesic activity in albino mouse assessed as decrease in acetic acid-induced writhing at 8 mg/kg, po administered 1 hr prior to acetic acid challenge; assay type: functional; outline: as §2
# Mus musculus [15] = assay: Analgesic activity in albino mouse assessed as decrease in acetic acid-induced writhing at 0.8 mg/kg, po administered 1 hr prior to acetic acid challenge; assay type: functional; outline: as §2
# Mus musculus [16] = assay: Analgesic activity in albino mouse assessed as decrease in acetic acid-induced writhing at 10.39 mg/kg, po administered 1 hr prior to acetic acid challenge relative to control; assay type: functional; outline: as §2
# Mus musculus [17] = assay: Analgesic activity in albino mouse assessed as decrease in acetic acid-induced writhing at 12.4 mg/kg, po administered 1 hr prior to acetic acid challenge relative to control; assay type: functional; outline: as §2
# Mus musculus [18] = assay: Analgesic activity in albino mouse assessed as decrease in acetic acid-induced writhing at 13 mg/kg, po administered 1 hr prior to acetic acid challenge relative to control; assay type: functional; outline: as §2
# Mus musculus [19] = assay: Analgesic activity in albino mouse assessed as decrease in acetic acid-induced writhing at 15.26 mg/kg, po administered 1 hr prior to acetic acid challenge relative to control; assay type: functional; outline: as §2
# Rattus norvegicus [20] = assay: Antiinflammatory activity in albino rat assessed as inhibition of carrageenan-induced paw edema at 10 mg/kg, po; assay type: functional
# Outline: (§3)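 Rat carrageenan paw edema with oral dosing at 10, 15, 20 and 25 mg/kg, suspended in saline with Tween 80, 1 h before subplantar 0.1 ml 1% carrageenan into the right hind paw. % edema inhibition versus control at each dose; IC50 (mg/kg) derived from these four doses.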
# Rattus norvegicus [21] = assay: Antiinflammatory activity in po dosed albino rat assessed as inhibition of carrageenan-induced paw edema; assay type: functional, organism-based
# Outline: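 Adult albino rats of either sex, 120–150 g, groups of 6. Compound suspended in saline with a few drops of tween 80, given by oral stomach tube 1 h before subplantar injection of freshly prepared 1% carrageenan (0.1 ml) in saline into right hind paw. Paw thickness read at 1–4 h; % edema inhibition versus carrageenan control; mean ± SEM, one-way ANOVA with post hoc test.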
# Rattus norvegicus [22] = assay: Antiinflammatory activity in albino rat assessed as inhibition of carrageenan-induced paw edema at 25 mg/kg, po; assay type: functional; outline: as §3
# Rattus norvegicus [23] = assay: Antiinflammatory activity in albino rat assessed as inhibition of carrageenan-induced paw edema at 15 mg/kg, po; assay type: functional; outline: as §3
# Rattus norvegicus [24] = assay: Antiinflammatory activity in albino rat assessed as inhibition of carrageenan-induced paw edema at 20 mg/kg, po; assay type: functional; outline: as §3
# Mus musculus [25] = assay: Analgesic activity in albino mouse assessed as decrease in acetic acid-induced writhing at 11.66 mg/kg, po administered 1 hr prior to acetic acid challenge relative to control; assay type: functional; outline: as §2
# Mus musculus [26] = assay: Analgesic activity in albino mouse assessed as decrease in acetic acid-induced writhing at 12.65 mg/kg, po administered 1 hr prior to acetic acid challenge relative to control; assay type: functional; outline: as §2
SMILES,inhibition in vivo at 29 µmol/kg (Rattus norvegicus [1]),inhibition in vivo at 29 µmol/kg (Rattus norvegicus [2]),relative potency at 29 µmol/kg (Rattus norvegicus [4]),inhibition in vivo at 29 µmol/kg (Rattus norvegicus [5]),inhibition in vivo at 29 µmol/kg (Rattus norvegicus [6]),also measured
CCOC(=O)c1cnn(-c2nc(-c3ccccc3)nc3c2C2CCCN2C(=O)N3c2ccccc2)c1N (configuration not stated),23.7%,6.74%,0.4,11.2%,18.2%,UI (Rattus norvegicus [3]): Non-toxic; inhibition in vivo at 14.37 mg/kg (Mus musculus [7]): 74.8%
CCN1C(=S)N2CCCC2C2=C1NC(c1ccc(OC)c(O)c1)NC2=O (configuration not stated),2.89%,22.4%,0.11,3.09%,9.12%,inhibition in vivo at 1 mg/kg (Mus musculus [8]): 86.9%; inhibition in vivo at 2 mg/kg (Mus musculus [9]): 92%; inhibition in vivo at 4 mg/kg (Mus musculus [10]): 95.3%; inhibition in vivo at 0.4 mg/kg (Mus musculus [11]): 53.6%; IC50 (Mus musculus [12]): 0.359 mg/kg; inhibition in vivo at 10.86 mg/kg (Mus musculus [13]): 98.7%; inhibition in vivo at 8 mg/kg (Mus musculus [14]): 97%; inhibition in vivo at 0.8 mg/kg (Mus musculus [15]): 76%
CCN1C(=S)N2CCCC2C2=C1NC(c1ccc(OC)cc1)NC2=O (configuration not stated),10.8%,10.1%,0.54,14.9%,9.12%,inhibition in vivo at 10.39 mg/kg (Mus musculus [16]): 85%
O=C1N(c2ccccc2)c2nc(-c3ccccc3)nc(N3CCOCC3)c2C2CCCN12 (configuration not stated),18.7%,11.2%,0.4,11.2%,19%,inhibition in vivo at 12.4 mg/kg (Mus musculus [17]): 67%; UI (Rattus norvegicus [3]): Non-toxic
N#Cc1cnn(-c2nc(-c3ccccc3)nc3c2C2CCCN2C(=O)N3c2ccccc2)c1N (configuration not stated),9.37%,12.3%,0.24,6.82%,9.92%,inhibition in vivo at 13 mg/kg (Mus musculus [18]): 76.8%
Cc1ccc(S(=O)(=O)NNc2nc(-c3ccccc3)nc3c2C2CCCN2C(=O)N3c2ccccc2)cc1 (configuration not stated),23.1%,22.4%,0.79,21.7%,16.6%,inhibition in vivo at 15.26 mg/kg (Mus musculus [19]): 76.6%
CCCNc1nc(-c2ccccc2)nc2c1C1CCCN1C(=O)N2c1ccccc1 (configuration not stated),30.9%,13.5%,1.34,36.6%,25.6%,inhibition in vivo at 10 mg/kg (Rattus norvegicus [20]): 27.6%; IC50 (Rattus norvegicus [21]): 16.5 mg/kg; inhibition in vivo at 25 mg/kg (Rattus norvegicus [22]): 69%; inhibition in vivo at 15 mg/kg (Rattus norvegicus [23]): 41.6%; inhibition in vivo at 20 mg/kg (Rattus norvegicus [24]): 63.3%; inhibition in vivo at 11.66 mg/kg (Mus musculus [25]): 69.6%
Cc1cc(C)n(-c2nc(-c3ccccc3)nc3c2C2CCCN2C(=O)N3c2ccccc2)n1 (configuration not stated),20.9%,17.9%,0.63,17.4%,20.7%,inhibition in vivo at 12.65 mg/kg (Mus musculus [26]): 76.6%
